From PubChem
This is a sample that favours compounds with a hit; in the whole collection about 4.5% have one here.
UPR CHOP act = apoptotic UPR (CHOP) activation; CHO-CHOP luciferase reporter, luminescence; percent of tunicamycin response over DMSO baseline; AID 449763; actives 0.34% (n = 330,000); activation, % at 10 µM;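 active = at 10 µM dose, activation of 40% or more, normalized to positive control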;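 also: 100% = tunicamycin at 10 µg/mL and 0% = DMSO alone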
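Assay system: CHO cells with stable CHOP pathway luciferase reporter; Buffer or medium: F12 plus 10% serum; Times: 16-18 h cell attachment, then 6 h compound exposure, 37 °C; Signal: luciferase luminescence; Read-out basis: percent activation relative to tunicamycin control; Control set: tunicamycin high control, DMSO low control.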
M18AAP inhibitor = blocks P. falciparum M18 aspartyl aminopeptidase. actives 1.2% (n = 290,000). recombinant PfM18AAP, H-Glu-NHMec fluorogenic cleavage. inhibition, % at 7.35 µM;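 active = inhibition above the campaign mean inhibition over all tested compounds plus 3 SD, cut at about 28% in these data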;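 also: 0% = plate median of test compound wells and 100% = 2 mM ZnCl2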
CHOP inhibitor = CHOP inhibition in unfolded protein response; CHO-K1 CHOP-promoter luciferase, tunicamycin-induced, 15-18 h; inhibition, % at 10 µM; actives 3.8% (n = 220,000);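 active = compounds that reduced the stress-induced luciferase reporter signal by more than about 70% of percent inhibition, limit read from the data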;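 also: 0% = tunicamycin plus vehicle and 100% = wells without tunicamycin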
NS3 helicase inh = inhibitors of Hepatitis C virus NS3 helicase. actives 0.56% (n = 290,000). NS3 helicase DNA unwinding, Cy5 molecular beacon fluorescence. AID 1800. inhibition, % at 10.9 µM;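 active = inhibition above the mean of all tested compounds plus 3 SD, set per campaign, cut at about 35% in these data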;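 also: 0% = DMSO wells and 100% = thioflavine S control wells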
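System: HCV NS3 helicase fragment; control set: DMSO and thioflavine S; technique: Cy5 fluorescence at 0 and 60 min, beacon hairpin quenching; reagent: beacon DNA duplex substrate plus ATP; replicates: singlicate; schedule: 1 h reaction at 25 °C, ATP-initiated; medium: MOPS buffer pH 6.5 with MgCl2, DTT, Tween20, BSA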
p97 ATPase inh = blocks human p97 ATPase activity; inhibition, % at 8 µM; actives 0.42% (n = 220,000); recombinant p97 ATPase, Kinase-Glo ATP luminescence, 3 h; in the data active = inhibition above about 15%;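 also: 0% = DMSO vehicle and 100% = wells lacking enzyme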
Target sequence (P55072 whole entry, looked up): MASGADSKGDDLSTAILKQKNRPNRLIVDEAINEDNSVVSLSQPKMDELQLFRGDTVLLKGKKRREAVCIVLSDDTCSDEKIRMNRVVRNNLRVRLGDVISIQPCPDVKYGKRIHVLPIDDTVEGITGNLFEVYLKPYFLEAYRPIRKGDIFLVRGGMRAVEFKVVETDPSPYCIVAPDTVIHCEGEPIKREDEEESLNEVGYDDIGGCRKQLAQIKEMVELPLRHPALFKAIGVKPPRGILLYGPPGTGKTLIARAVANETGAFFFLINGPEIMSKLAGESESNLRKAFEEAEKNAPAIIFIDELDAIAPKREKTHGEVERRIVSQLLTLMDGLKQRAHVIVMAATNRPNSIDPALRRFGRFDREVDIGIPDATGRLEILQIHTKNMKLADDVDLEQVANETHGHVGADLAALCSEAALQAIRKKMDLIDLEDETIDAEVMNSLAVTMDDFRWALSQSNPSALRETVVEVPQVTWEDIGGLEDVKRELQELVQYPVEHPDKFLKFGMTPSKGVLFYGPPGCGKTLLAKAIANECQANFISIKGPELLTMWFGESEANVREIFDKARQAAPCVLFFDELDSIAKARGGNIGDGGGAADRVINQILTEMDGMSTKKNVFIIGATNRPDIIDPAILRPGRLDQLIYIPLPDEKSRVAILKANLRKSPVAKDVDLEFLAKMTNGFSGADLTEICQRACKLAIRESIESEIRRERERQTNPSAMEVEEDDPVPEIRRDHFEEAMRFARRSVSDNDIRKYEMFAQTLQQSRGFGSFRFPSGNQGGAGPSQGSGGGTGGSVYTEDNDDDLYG
XBP1 UPR activ = adaptive UPR (XBP1) activation; CHO-XBP1 luciferase reporter, IRE1-XBP1 UPR activation, luminescence; percent of tunicamycin response, DMSO as zero; activation, % at 20 µM; actives 0.33% (n = 330,000); AID 463104;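 active = versus positive control, 20 µM dose yields 30% or more activation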;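 also: 100% = tunicamycin at 10 µg/mL and 0% = DMSO only wells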
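Material: CHO-XBP1 cells stably carrying IRE1-XBP1-driven luciferase reporter / Amount: 1000 cells per well / Compound: 20 µM, 1% DMSO / Times: 6 h treatment, 37 °C / Detection: luciferase luminescence / Measure: % activation of reporter signal versus tunicamycin and DMSO controls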
UPR CHOP confirm = apoptotic UPR (CHOP) activation, confirmed. shares compounds with UPR CHOP act. CHO-CHOP cells, CHOP-luciferase reporter luminescence; percent of tunicamycin response, DMSO as zero. activation, % at 10 µM. actives 64% (n = 1,000). AID 463112; in the data active = activation above about 33%;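 also: 0% = DMSO wells and 100% = tunicamycin 10 µg/mL wells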
* = called active by the depositor.

Results for c1ccc(CNc2nc(-c3ccccn3)nc3ccccc23)cc1 ?
UPR CHOP act: 40*; M18AAP inhibitor: -2; NS3 helicase inh: -74; XBP1 UPR activ: 13; UPR CHOP confirm: 15

How did Oc1c(C(c2ccccc2Cl)N2CCCC2)ccc2cccnc12 (centres undefined) do in these assays?
UPR CHOP act: 106*; M18AAP inhibitor: 5; CHOP inhibitor: 102*; NS3 helicase inh: 10; p97 ATPase inh: 9; XBP1 UPR activ: 25; UPR CHOP confirm: 132*

What do the screens show for `CC(=O)/C(=C/c1ccccc1)C(=O)Nc1ccccc1C`?
UPR CHOP act: 46*; M18AAP inhibitor: -1; CHOP inhibitor: -77; NS3 helicase inh: 3; p97 ATPase inh: 4; XBP1 UPR activ: -3; UPR CHOP confirm: 64*

How did CCOC(=O)c1cc(-c2ccc(/C=C3/C(=O)N(c4ccc(C(=O)O)cc4)N=C3C)o2)ccc1Cl do in these assays?
UPR CHOP act: 87*; M18AAP inhibitor: -2; NS3 helicase inh: 17; XBP1 UPR activ: 6; UPR CHOP confirm: 135*

How did Oc1c(N=Nc2ccccn2)ccc2ccccc12 do in these assays?
UPR CHOP act: 276*; M18AAP inhibitor: 9; CHOP inhibitor: 80*; NS3 helicase inh: -4; p97 ATPase inh: -9; XBP1 UPR activ: -2; UPR CHOP confirm: 211*

What do the screens show for `Cc1csc(Nc2cccc3ccccc23)n1`?
UPR CHOP act: 2; M18AAP inhibitor: 7; CHOP inhibitor: 6; NS3 helicase inh: -13; p97 ATPase inh: 1; XBP1 UPR activ: 2

Results for Cc1cccc(Nc2nc(NCC3CCCO3)nc(N)c2[N+](=O)[O-])c1 (centres undefined) ?
UPR CHOP act: 1; M18AAP inhibitor: 1; CHOP inhibitor: 50; NS3 helicase inh: 6; p97 ATPase inh: 6; XBP1 UPR activ: 1

Results for O=C(CCN1C(=O)/C(=C/c2cccs2)SC1=S)N1CCCCC1 ?
UPR CHOP act: 40*; M18AAP inhibitor: -32; NS3 helicase inh: -5; XBP1 UPR activ: -3; UPR CHOP confirm: 23

How did COc1ccc(N2CCN(C(c3ccccc3OC)c3nnnn3C3CCCC3)CC2)cc1 (centres undefined) do in these assays?
M18AAP inhibitor: 5; CHOP inhibitor: 22; NS3 helicase inh: 2; p97 ATPase inh: -7

What do the screens show for `COc1ccc(C2c3[nH]c4ccccc4c3CCN2C(=O)Cc2nonc2C)c(F)c1` (centres undefined)?
UPR CHOP act: 3; M18AAP inhibitor: -2; CHOP inhibitor: 2; NS3 helicase inh: -13; p97 ATPase inh: 6; XBP1 UPR activ: 0

How did CC(C)(C)c1ccc(/C=C(\c2nc3ccccc3[nH]2)S(=O)(=O)c2ccccc2)cc1 do in these assays?
UPR CHOP act: 56*; XBP1 UPR activ: 11; UPR CHOP confirm: 71*

What do the screens show for `O=C1C(Cl)=C(NC(=O)c2ccccc2)C(=O)C(Cl)=C1NC(=O)c1ccccc1`?
UPR CHOP act: 86*; M18AAP inhibitor: 25; NS3 helicase inh: 5; XBP1 UPR activ: -11; UPR CHOP confirm: 50*

How did O=C(CN1CCN(c2ccc(F)cc2)CC1)Nc1ccc(S(=O)(=O)N2CCOCC2)cc1 do in these assays?
UPR CHOP act: -2; M18AAP inhibitor: 5; NS3 helicase inh: -9; XBP1 UPR activ: -5

How did O=C(N/N=C/c1ccc(Cl)c([N+](=O)[O-])c1)c1cc(-c2ccc3c4c(cccc24)CC3)n[nH]1 do in these assays?
UPR CHOP act: 43*; M18AAP inhibitor: 8; CHOP inhibitor: 77*; NS3 helicase inh: -6; p97 ATPase inh: 2; XBP1 UPR activ: 1; UPR CHOP confirm: 14

Results for CCOc1cc(S(=O)(=O)Nc2ccc(Cl)cn2)ccc1Cl ?
UPR CHOP act: 1; M18AAP inhibitor: 1; CHOP inhibitor: 20; NS3 helicase inh: 7; p97 ATPase inh: -2; XBP1 UPR activ: 0
